Like-named read-outs stand apart in the source and are kept apart here. Where a SMILES comes first, the peptide text is derived from it. The star is where a group is joined. Dansyl = CN(C)c1cccc2c(S(=O)(=O)*)cccc12
Legend:
[1] = biological target: T1, protein farnesyltransferase (FTase) (Rattus norvegicus, UniProt Q02293+Q04631); assay: Steady state continuous dansyl fluorescence assay, kcat/Km peptide; format: biochemical; conditions: multiple-turnover substrates, 25 °C; for kcat/Km: initial library, 10 μM FPP, 0.4–10 μM dansylated peptide, 25–300 nM FTase, 50 mM HEPPSO pH 7.8, 5 mM TCEP, 5 mM MgCl2, 10 μM ZnCl; for kcat/KM^peptide: targeted library, dansyl fluorescence
Outline: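 Dansyl-TKCxxx peptides (0.4–10 μM) with saturating FPP 10 μM, 50 mM HEPPSO pH 7.8, 5 mM TCEP, 5 mM MgCl2, 10 μM ZnCl, 25 °C. FTase (25–300 nM) started the reaction. Dansyl fluorescence (ex 340, em 520 nm) followed to endpoint (~2–6 h). Rates converted to product using endpoint fluorescence. kcat/Km from linear or Michaelis–Menten fit of V/[E] versus peptide.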

[2] = biological target: T1, protein farnesyltransferase (FTase); format: biochemical; conditions: single-turnover only (STO) peptides, initial library, 0.4–0.8 μM FTase, 50–100 μM dansylated peptide, 0.1–0.2 μM FPP, 50 mM HEPPSO pH 7.8, 5 mM MgCl2, 2 mM TCEP, 25 °C
Outline: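 Stopped-flow, pre-mix levels: FTase (0.8–1.6 μM) with FPP (0.2–0.4 μM) in HEPPSO pH 7.8, MgCl2, TCEP, plus a phosphate mop (PNPase 0.5 units mL−1, 15 mM 7-methylguanosine). This is mixed 1:1 with dansylated peptide (100 or 200 μM) containing MDCC-labelled A197C PBP (5–10 μM), inorganic pyrophosphatase and the mop. Emission is followed at 450 nm, and a single-exponential fit gives kfarn.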

[3] = biological target: FTase·I2 complex (Rattus norvegicus, UniProt Q02293+Q04631); assay: Peptide binding affinity by fluorescence anisotropy

Row | Compound | kcat/KM^peptide [1] [M⁻¹ s⁻¹] | other results
1 | CTVF |  | kcat/Km [1]: 1300 ± 100 M⁻¹ s⁻¹
2 | CHVQ | 4500 ± 800 | 
3 | CQTA |  | kcat/Km [1]: 530 ± 20 M⁻¹ s⁻¹
4 | TKCYSN |  | kfarn [2]: 0.0025 ± 0.0002 s⁻¹; kfarn ([2]; listed as TKCYSN): 0.0025 s⁻¹
5 | CGLF |  | kcat/Km [1]: 450 ± 60 M⁻¹ s⁻¹
6 | CC[C@H](C)[C@H](NC(=O)[C@H](CO)NC(=O)[C@H](CS)NC(=O)[C@H](CCCCN)NC(=O)[C@@H](NS(=O)(=O)c1cccc2c(N(C)C)cccc12)[C@@H](C)O)C(=O)N[C@@H](CCSC)C(=O)O [CSIM] (Dansyl-TKCSIM-OH) |  | Kd [3]: 6 ± 2 nM
7 | CHLS | 460 ± 20 | 
8 | CKIV | 870 ± 70 | 
9 | CFTN | 970 ± 70 | 
10 | CVHF | 460 ± 40 | 
11 | CNLK | 6300 ± 1600 | 
12 | CAVL |  | kfarn [2]: 0.91 ± 0.09 s⁻¹
13 | CSLH | 210 ± 10 | 
14 | CPLG |  | kfarn [2]: 0.019 ± 0.001 s⁻¹
15 | CHIM | 3300 ± 400 | 
16 | CLML |  | kcat/Km [1]: 150 ± 20 M⁻¹ s⁻¹
17 | CVLQ |  | kcat/Km [1]: 780 ± 30 M⁻¹ s⁻¹
18 | CHVM | 10000 ± 8000 | 
19 | CYLA | 4700 ± 300 | 
20 | CNLM |  | kcat/Km [1]: 1000 ± 300 M⁻¹ s⁻¹
21 | CSEA |  | kfarn [2]: 0.020 ± 0.002 s⁻¹
22 | CVLL |  | kfarn [2]: 0.83 ± 0.08 s⁻¹

Row | Compound | kcat/KM^peptide [1] [M⁻¹ s⁻¹] | other results
23 | CEIQ | 3100 ± 600 | 
24 | CGIA |  | kcat/Km [1]: 160 ± 50 M⁻¹ s⁻¹
25 | CYIS | 12000 ± 5000 | 
26 | CFPS | 4700 ± 500 | 
27 | CLLV | 100 ± 60 | 
28 | CSLA | 2500 ± 300 | 
29 | CGLY |  | kcat/Km [1]: 1000 ± 100 M⁻¹ s⁻¹
30 | CC[C@H](C)[C@H](NC(=O)[C@H](CS)NC(=O)[C@H](CCCCN)NC(=O)[C@@H](NS(=O)(=O)c1cccc2c(N(C)C)cccc12)[C@@H](C)O)C(=O)N[C@H](C(=O)N[C@@H](C)C(=O)O)C(C)C [CIVA] (Dansyl-TKCIVA-OH) |  | Kd [3]: 5 ± 2 nM
31 | CSVQ |  | kcat/Km [1]: 1200 ± 400 M⁻¹ s⁻¹
32 | CHLM | 2000 ± 300 | 
33 | CTVS | 5800 ± 1200 | 
34 | CALV | 100 ± 20 | 
35 | CAKS |  | kfarn [2]: 2.3 ± 0.2 s⁻¹
36 | CHIQ | 2200 ± 600 | 
37 | CALQ | 12000 ± 2000 | 
38 | CDVK | 3600 ± 800 | 
39 | CTIV | 7200 ± 800 | 
40 | CFVN | 2100 ± 700 | 
41 | CVQM |  | kcat/Km [1]: 270 ± 30 M⁻¹ s⁻¹
42 | CVSS |  | kfarn [2]: 0.097 ± 0.009 s⁻¹
43 | CGVV | 90 ± 30 | 
